The source made the active and inactive calls. The rule behind the calls is not given here.
Experiments:
P2Y purinoceptor 2 [1] = biological target: P2Y purinoceptor 2 (Homo sapiens, UniProt P41231, C278S); test: Antagonist activity at N-terminal HA epitope-tagged human P2Y2 receptor C278S mutant expressed in human 1321N1 cells assessed as inhibition of UTP-induced calcium mobilization; assay type: functional, cell-based
In short: (§1)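 1321N1 cells expressing wild-type or mutant receptor were dye-loaded with Oregon Green BAPTA-1/AM in Krebs-HEPES pH 7.4. Antagonist was preincubated for 20 min at 28 °C in the dark. Cells were then stimulated with UTP at a concentration giving 80-90% of maximal response. Calcium fluorescence read at 520 nm (excitation 485 nm).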

P2Y purinoceptor 2 [2] = biological target: T1, P2Y purinoceptor 2 (Homo sapiens, UniProt P41231); test: Antagonist activity at N-terminal HA epitope-tagged wild type 3 human P2Y2 receptor expressed in human 1321N1 cells assessed as inhibition of UTP-induced calcium mobilization; assay type: functional, cell-based; in short: as §1
P2Y purinoceptor 2 [3] = biological target: P2Y purinoceptor 2 (Homo sapiens, UniProt P41231, Y114A); test: Antagonist activity at N-terminal HA epitope-tagged human P2Y2 receptor Y114A mutant expressed in human 1321N1 cells assessed as inhibition of UTP-induced calcium mobilization; assay type: functional, cell-based; in short: as §1
P2Y purinoceptor 2 [4] = biological target: T1, P2Y purinoceptor 2; test: Antagonist activity at N-terminal HA epitope-tagged wild type 4 human P2Y2 receptor expressed in human 1321N1 cells assessed as inhibition of UTP-induced calcium mobilization; assay type: functional, cell-based
[5] = tested on: P2Y purinoceptor 2 (Homo sapiens), P41231 [UNDEFINED MUTATION]; test: Ratio of IC50 for N-terminal HA epitope-tagged human P2Y2 receptor C278S mutant to IC50 for wild type 3 human P2Y2 receptor
P2Y purinoceptor 2 [6] = biological target: P2Y purinoceptor 2 (Homo sapiens, UniProt P41231, R177A/R180A); test: Antagonist activity at N-terminal HA epitope-tagged human P2Y2 receptor R177A_R180A double mutant expressed in human 1321N1 cells assessed as inhibition of UTP-induced calcium mobilization; assay type: functional, cell-based; in short: as §1
P2Y purinoceptor 2 [7] = biological target: P2Y purinoceptor 2 (Homo sapiens, UniProt P41231, Y118A); test: Antagonist activity at N-terminal HA epitope-tagged human P2Y2 receptor Y118A mutant expressed in human 1321N1 cells assessed as inhibition of UTP-induced calcium mobilization; assay type: functional, cell-based; in short: as §1
P2Y purinoceptor 2 [8] = biological target: P2Y purinoceptor 2 (Homo sapiens, UniProt P41231, Y198A); test: Antagonist activity at N-terminal HA epitope-tagged human P2Y2 receptor Y198A mutant expressed in human 1321N1 cells assessed as inhibition of UTP-induced calcium mobilization; assay type: functional, cell-based; in short: as §1
P2Y purinoceptor 2 [9] = biological target: T1, P2Y purinoceptor 2; test: Agonist activity at N-terminal HA epitope-tagged human P2Y2 receptor expressed in human 1321N1 cells assessed as increase in intracellular calcium level at 100 µM
[10] = tested on: P2Y purinoceptor 2 (Homo sapiens), P41231 [S296A]; test: Agonist activity at N-terminal HA epitope-tagged human P2Y2 receptor S296A mutant expressed in human 1321N1 cells assessed as increase in intracellular calcium level relative to carbachol; assay type: functional, cell-based
In short: (§2)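 Retrovirally transduced stable 1321N1 astrocytoma lines (wild-type lines of differing expression, or mutants) in suspension, loaded with Oregon Green BAPTA-1/AM for 1 h at room temperature. Cells were plated at 150000 per well in Krebs-HEPES pH 7.4 and held 20 min at 28 °C in the dark. Agonist was then injected, with fluorescence read at ex 485/em 520 nm for 60 × 0.4 s.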

P2Y purinoceptor 2 [11] = biological target: T1, P2Y purinoceptor 2; test: Agonist activity at N-terminal HA epitope-tagged wild type 3 human P2Y2 receptor expressed in human 1321N1 cells assessed as increase in intracellular calcium level relative to carbachol; assay type: functional, cell-based; in short: as §2
P2Y purinoceptor 2 [12] = biological target: T1, P2Y purinoceptor 2; test: Agonist activity at N-terminal HA epitope-tagged wild type 4 human P2Y2 receptor expressed in human 1321N1 cells assessed as increase in intracellular calcium level relative to carbachol; assay type: functional, cell-based; in short: as §2
[13] = tested on: P2Y purinoceptor 2 (Homo sapiens), P41231 [Y114A]; test: Agonist activity at N-terminal HA epitope-tagged human P2Y2 receptor Y114A mutant expressed in human 1321N1 cells assessed as increase in intracellular calcium level relative to carbachol; assay type: functional, cell-based; in short: as §2
[14] = tested on: P2Y purinoceptor 2 (Homo sapiens), P41231 [R177A,R180A]; test: Agonist activity at N-terminal HA epitope-tagged human P2Y2 receptor R177A_R180A double mutant expressed in human 1321N1 cells assessed as increase in intracellular calcium level relative to carbachol; assay type: functional, cell-based; in short: as §2
[15] = tested on: P2Y purinoceptor 2 (Homo sapiens), P41231 [R177A]; test: Agonist activity at N-terminal HA epitope-tagged human P2Y2 receptor R177A mutant expressed in human 1321N1 cells assessed as increase in intracellular calcium level relative to carbachol; assay type: functional, cell-based; in short: as §2
[16] = tested on: P2Y purinoceptor 2 (Homo sapiens), P41231 [R180A]; test: Agonist activity at N-terminal HA epitope-tagged human P2Y2 receptor R180A mutant expressed in human 1321N1 cells assessed as increase in intracellular calcium level relative to carbachol; assay type: functional, cell-based; in short: as §2
[17] = tested on: P2Y purinoceptor 2 (Homo sapiens), P41231 [R194H]; test: Agonist activity at N-terminal HA epitope-tagged human P2Y2 receptor R194H mutant expressed in human 1321N1 cells assessed as increase in intracellular calcium level relative to carbachol; assay type: functional, cell-based; in short: as §2
[18] = tested on: P2Y purinoceptor 2 (Homo sapiens), P41231 [Y198A]; test: Agonist activity at N-terminal HA epitope-tagged human P2Y2 receptor Y198A mutant expressed in human 1321N1 cells assessed as increase in intracellular calcium level relative to carbachol; assay type: functional, cell-based; in short: as §2
[19] = tested on: P2Y purinoceptor 2 (Homo sapiens), P41231 [C278S]; test: Agonist activity at N-terminal HA epitope-tagged human P2Y2 receptor C278S mutant expressed in human 1321N1 cells assessed as increase in intracellular calcium level relative to carbachol; assay type: functional, cell-based; in short: as §2
[20] = tested on: P2Y purinoceptor 2 (Homo sapiens), P41231 [R272A]; test: Agonist activity at N-terminal HA epitope-tagged human P2Y2 receptor R272A mutant expressed in human 1321N1 cells assessed as increase in intracellular calcium level up to 300 uM relative to carbachol; assay type: functional, cell-based; in short: as §2
[21] = tested on: P2Y purinoceptor 2 (Homo sapiens), P41231 [Y118A]; test: Agonist activity at N-terminal HA epitope-tagged human P2Y2 receptor Y118A mutant expressed in human 1321N1 cells assessed as increase in intracellular calcium level relative to carbachol; assay type: functional, cell-based; in short: as §2
P2Y purinoceptor 2 (Homo sapiens), P41231 [Y118A], sequence (P41231 whole entry Y118A): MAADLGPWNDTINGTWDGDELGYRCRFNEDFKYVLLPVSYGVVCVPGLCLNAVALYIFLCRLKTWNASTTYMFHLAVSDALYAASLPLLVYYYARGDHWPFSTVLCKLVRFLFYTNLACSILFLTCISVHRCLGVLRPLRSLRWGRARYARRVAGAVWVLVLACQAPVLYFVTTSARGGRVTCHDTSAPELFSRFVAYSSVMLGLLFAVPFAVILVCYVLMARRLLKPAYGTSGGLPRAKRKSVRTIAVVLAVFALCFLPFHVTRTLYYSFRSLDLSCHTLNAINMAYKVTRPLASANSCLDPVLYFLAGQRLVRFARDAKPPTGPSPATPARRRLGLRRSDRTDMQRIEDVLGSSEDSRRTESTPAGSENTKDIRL

T1 sequence (P41231 whole entry): as the sequence (P41231 whole entry Y118A) above, with A118Y counted along it
P2Y purinoceptor 2 (Homo sapiens, UniProt P41231, Y114A), sequence (P41231 whole entry Y114A): as the sequence (P41231 whole entry Y118A) above, with Y114A, A118Y counted along it
P2Y purinoceptor 2 (Homo sapiens), P41231 [Y114A], sequence (P41231 whole entry Y114A): as the sequence (P41231 whole entry Y118A) above, with Y114A, A118Y counted along it
P2Y purinoceptor 2 (Homo sapiens), P41231 [R180A], sequence (P41231 whole entry R180A): as the sequence (P41231 whole entry Y118A) above, with A118Y, R180A counted along it
P2Y purinoceptor 2 (Homo sapiens), P41231 [R177A], sequence (P41231 whole entry R177A): as the sequence (P41231 whole entry Y118A) above, with A118Y, R177A counted along it
P2Y purinoceptor 2 (Homo sapiens), P41231 [Y198A], sequence (P41231 whole entry Y198A): as the sequence (P41231 whole entry Y118A) above, with A118Y, Y198A counted along it
P2Y purinoceptor 2 (Homo sapiens, UniProt P41231, Y198A), sequence (P41231 whole entry Y198A): as the sequence (P41231 whole entry Y118A) above, with A118Y, Y198A counted along it
P2Y purinoceptor 2 (Homo sapiens), P41231 [R272A], sequence (P41231 whole entry R272A): as the sequence (P41231 whole entry Y118A) above, with A118Y, R272A counted along it
P2Y purinoceptor 2 (Homo sapiens, UniProt P41231, Y118A), sequence (P41231 whole entry Y118A): as the sequence (P41231 whole entry Y118A) above
P2Y purinoceptor 2 (Homo sapiens, UniProt P41231, C278S), sequence (P41231 whole entry C278S): as the sequence (P41231 whole entry Y118A) above, with A118Y, C278S counted along it
P2Y purinoceptor 2 (Homo sapiens), P41231 [C278S], sequence (P41231 whole entry C278S): as the sequence (P41231 whole entry Y118A) above, with A118Y, C278S counted along it
P2Y purinoceptor 2 (Homo sapiens), P41231 [R177A,R180A], sequence (P41231 whole entry R177A/R180A): as the sequence (P41231 whole entry Y118A) above, with A118Y, R177A, R180A counted along it
P2Y purinoceptor 2 (Homo sapiens, UniProt P41231, R177A/R180A), sequence (P41231 whole entry R177A/R180A): as the sequence (P41231 whole entry Y118A) above, with A118Y, R177A, R180A counted along it
P2Y purinoceptor 2 (Homo sapiens), P41231 [S296A], sequence (P41231 whole entry S296A): as the sequence (P41231 whole entry Y118A) above, with A118Y, S296A counted along it
P2Y purinoceptor 2 (Homo sapiens), P41231 [R194H], sequence (P41231 whole entry R194H): as the sequence (P41231 whole entry Y118A) above, with A118Y, R194H counted along it
P2Y purinoceptor 2 (Homo sapiens), P41231 [UNDEFINED MUTATION], sequence (P41231 whole entry, looked up, stated change not applied): as the sequence (P41231 whole entry Y118A) above, with A118Y counted along it

COc1ccc(Nc2cc(S(=O)(=O)O)c(N)c3c2C(=O)c2ccccc2C3=O)cc1
IC50 (P2Y purinoceptor 2 [1]): 3.44 µM | IC50 (P2Y purinoceptor 2 [2]): 21.9 µM | IC50 (P2Y purinoceptor 2 [3]): 24.6 µM | IC50 (P2Y purinoceptor 2 [4]): 21.7 µM | Ratio IC50 [5]: 0.2 | IC50 (P2Y purinoceptor 2 [6]): 26.5 µM | IC50 (P2Y purinoceptor 2 [7]): 22.4 µM | IC50 (P2Y purinoceptor 2 [8]): 21.1 µM

C[N+](C)(C)CCOC(N)=O
Activity (P2Y purinoceptor 2 [9]): Active

O=c1ccn([C@@H]2O[C@H](COP(=O)(O)OP(=O)(O)OP(=O)(O)OP(=O)(O)OC[C@H]3O[C@@H](n4ccc(=O)[nH]c4=O)[C@H](O)[C@@H]3O)[C@@H](O)[C@H]2O)c(=O)[nH]1
Efficacy [10]: 5% | Efficacy (P2Y purinoceptor 2 [11]): 60% | Efficacy (P2Y purinoceptor 2 [12]): 98% | Efficacy [13]: 142% | Efficacy [14]: 101% | Efficacy [15]: 102% | Efficacy [16]: 72% | Efficacy [17]: 85% | Efficacy [18]: 127% | Efficacy [19]: inactive | Efficacy [20]: inactive | Efficacy [21]: 25%

Reference: ChEMBL document CHEMBL1138525 (J Med Chem, 2009)
